An excerpt weighted towards active compounds, which were near 0.6% of everything screened.
PolyA inhibitor: blocks polyadenylation in yeast reporter cells; activity score, % at 12 µM; S. cerevisiae SKY197-pL101 polyadenylation reporter, beta-gal luminescence; efflux-impaired pdr1/pdr3 knockout yeast; score 100 = 6 SD above DMSO; AID 1875; 0.02% of 300,000 active;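 active = lowest replicate activity score at least 50, where 100 means six control SD above control mean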;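 also: yeast exposed to compound for 9 h at 30 °C; higher score means more reporter readthrough which indicates perturbed polyadenylation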
GSK3B inh: inhibitors of human GSK3beta kinase; activity score (negative = inhibition), % at 10 µM; P49841; GST-GSK3beta kinase, ADP-Glo luminescence, 60 min; active compounds read low; 0.038% of 300,000 active;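 active = more than half of replicate wells score below -50%, meaning over 50% inhibition versus plate controls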
Target sequence (P49841 whole entry, looked up): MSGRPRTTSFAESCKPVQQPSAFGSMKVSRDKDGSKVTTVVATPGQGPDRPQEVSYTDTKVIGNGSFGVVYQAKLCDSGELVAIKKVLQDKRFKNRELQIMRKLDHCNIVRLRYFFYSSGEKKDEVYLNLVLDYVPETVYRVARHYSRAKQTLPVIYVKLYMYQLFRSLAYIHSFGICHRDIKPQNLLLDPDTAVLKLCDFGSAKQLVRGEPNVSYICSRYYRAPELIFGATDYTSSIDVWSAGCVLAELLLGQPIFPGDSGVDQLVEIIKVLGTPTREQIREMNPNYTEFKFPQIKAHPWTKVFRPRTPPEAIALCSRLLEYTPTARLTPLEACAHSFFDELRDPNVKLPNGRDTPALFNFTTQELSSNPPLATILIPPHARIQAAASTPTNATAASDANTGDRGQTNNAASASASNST
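Assay system: GST-fused GSK3beta enzyme, cell-free / Medium: Tris pH 7.5 buffer with MgCl2, DTT, BSA, heparin / Also added: peptide substrate plus 25 µM ATP (final) / Compound: 10 µM single point / Timing: kinase reaction with compound 60 min at room temperature / Detection: ADP-Glo luminescence / Benchmarks: DMSO neutral wells and GW8510 at 20 µM as positive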
STK33 kinase inh: blocks human STK33 kinase activity. Q9BYT3. 0.073% of 320,000 active. inhibition, % at 10 µM. purified STK33, MBP phosphorylation, ADP-Glo luminescence;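 active = inhibition at or above 25%, using the most active replicate where run in duplicate; inactive = inhibition below 25%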
GSK3A inh: human GSK-3 alpha kinase inhibition | ADP-Glo luminescence, 60 min | inhibition, % at 10 µM | 0.1% of 320,000 active | P49840 | AID 2650;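 active = more than half of replicates show inhibition above 20%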;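 also: GST-tagged GSK-3 alpha with peptide substrate and 25 µM ATP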
Efflux pump inh: blocks antifungal efflux pumps in multiplex yeast assay; 0.44% of 330,000 active; AID 485275; S. cerevisiae Candida pump triplex, Nile Red efflux; inhibition, % at 10 µM;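 active = plate passing quality check with inhibition over a set limit, or well fluorescence over plate mean plus 4 SD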;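 also: Nile Red retained in pooled yeast measured as flow cytometry median fluorescence; higher means more Nile Red kept so more efflux inhibition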
Yeast cmpd fluor: compound fluorescence in yeast efflux pump counter-screen. shares compounds with Efflux pump inh. S. cerevisiae AD/pABC3, flow cytometry. fluorescence ratio to DMSO, % at 10 µM. 4% of 1,700 active. AID 588517;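 active = fluorescence ratio to DMSO above its plate's cutoff, the plate mean ratio plus 5 SD, cut at about 210% in these data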;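 also: unstained yeast with no Nile Red so the signal is compound autofluorescence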
Mdr1 pump inh: inhibitors of Candida albicans Mdr1 efflux pump. shares compounds with Efflux pump inh. S. cerevisiae AD/CaMDR1, Nile Red efflux, flow cytometry. inhibition, % at 10 µM. 1% of 1,700 active; in the data active = inhibition above about 26%;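 also: higher means more Nile Red retained so more efflux inhibition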
CaCdr2 efflux inh: Candida Cdr2 efflux pump inhibition | S. cerevisiae AD/CaCDR2, Nile Red retention, flow cytometry | shares compounds with Efflux pump inh | AID 588520 | 4% of 1,700 active | Nile Red retention ratio vs DMSO, % at 10 µM; in the data active = Nile Red retention ratio vs DMSO above about 190%;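 also: higher ratio means more blocking of Cdr2 efflux of the dye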
CaCdr1 efflux inh: inhibitors of Candida albicans Cdr1 efflux pump; 1% of 1,700 active; shares compounds with Efflux pump inh; AID 588522; S. cerevisiae AD/CaCDR1, Nile Red efflux, flow cytometry; inhibition, % at 10 µM;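 active = inhibition above the screen-wide mean plus twice its standard deviation, cut at about 32% in these data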
Numbers stand for hits; 0 = inactive; - = no result given; + = active, no number.

SMILES	PolyA inhibitor	GSK3B inh	STK33 kinase inh	GSK3A inh	Efflux pump inh	Yeast cmpd fluor	Mdr1 pump inh	CaCdr2 efflux inh	CaCdr1 efflux inh
Cc1ccc(NC(=O)[C@H](C)NC(=O)C2CCN(C(=O)[C@@H](NC(=O)OC(C)(C)C)C(C)C)CC2)cc1	0	0	0	0	0	-	-	-	-
CCNc1ccc(C(=O)OCC(=O)NCCN2C(=O)CSC2=O)cc1[N+](=O)[O-]	0	0	0	0	0	-	-	-	-
CN(Cc1nc2ccccc2c(=O)[nH]1)C(=O)c1cccc(NC(=O)c2cccs2)c1	-	-	-	-	0	-	-	-	-
COc1ccc(-n2cc(-c3ccccc3)c3c(NN4CCOCC4)ncnc32)cc1	0	0	0	0	2.5	0	0	0	0
COCCn1c(C)cc(/C=C(\C#N)C(=O)OC(C)C(=O)Nc2ccc(NC(C)=O)cc2)c1C (stereo not drawn)	0	0	0	0	0	-	-	-	-
COCc1cc(N2CCN(c3ccccc3F)CC2)nc(-c2ccccc2)n1	0	0	0	0	0	-	-	-	-
CSc1ccccc1OC1CCN(Cc2ccccc2)CC1	0	0	0	0	5.8	0	0	0	0
CC(=O)c1c(C)[nH]c(C(=O)NCc2ccccc2)c1C	0	0	0	0	0	-	-	-	-
COC(=O)[C@H](CCSC)NC(=O)NCc1cccs1	0	0	0	0	6.7	0	0	0	0
O=C(Nc1cccc(F)c1)N1CCC(n2c(=O)[nH]c3ccccc32)CC1	0	0	0	0	0	-	-	-	-
CS(=O)(=O)c1ccc(Cl)c(NC(=O)c2cccc(Br)c2)c1	0	0	0	0	5.8	0	0	0	0
O=C(O)CC(NCc1ccco1)C(=O)OCC1CCCO1 (stereo not drawn)	0	0	0	0	0.7	0	0	0	0
CCN(CC)c1ccc(C=N/C(C#N)=C(\N)C#N)cc1	0	0	0	0	0.7	0	0	348.0	0
COc1ccc(CNC(=O)c2cc3c(s2)CN(Cc2ccccc2)C3)cc1	0	0	-	-	0.5	0	0	0	0
COc1ccc(-c2sc3ccccc3c2-c2ccc(OCCN3CCCCC3)cc2)cc1	-	-	0	0	0	-	-	-	-
CC(C(=O)Nc1ccccc1C(=O)N1CCOCC1)N(c1ccc(Cl)cc1)S(C)(=O)=O (stereo not drawn)	0	0	0	0	0.7	0	0	0	0
CCCC(=O)Nc1ccc(C(=O)NNC(=O)c2cccs2)cc1	0	0	0	0	11.3	0	0	0	0
CC1Oc2ccccc2N(CC(=O)c2ccc(F)cc2)C1=O (stereo not drawn)	0	0	0	0	1.1	0	0	0	0
CCCn1c(=O)[nH]c(=O)c2c1nc(-c1ccccc1)n2CCN1CCOCC1	-	-	0	0	0	-	-	-	-
NC(=O)c1c(NC(=O)CN2C(=O)CCC2=O)sc2c1CCCCC2	0	0	0	0	0	-	-	-	-
Cc1ccc(N2CC(C(=O)NC3CCC(C)CC3)CC2=O)cc1 (stereo not drawn)	0	0	0	0	0	-	-	-	-
Cc1cc(Cl)ccc1Oc1ncc(CN2CCN(c3ccccc3)CC2)s1	0	0	0	0	0.5	0	0	0	0
O=C(NCC1CCN(Cc2ccccc2F)CC1)C1CCCN(c2ncnc3c2nc2n3CCCCC2)C1 (stereo not drawn)	0	0	0	0	0	-	-	-	-
CCNC(=S)N1CCc2ccccc2C1	0	0	0	0	0	-	-	-	-
CCn1c(C(=O)N2CCCC(C(=O)NCCc3ccc(C)cc3)C2)cc2sccc21 (stereo not drawn)	-	-	0	0	1.0	0	0	0	0
SMILES	PolyA inhibitor	GSK3B inh	STK33 kinase inh	GSK3A inh	Efflux pump inh	Yeast cmpd fluor	Mdr1 pump inh	CaCdr2 efflux inh	CaCdr1 efflux inh
O=C(COC(=O)c1cc(Cl)cc(Cl)c1)NCCN1C(=O)CSC1=O	0	0	0	0	0	0	0	0	0
O=C(Cn1cnc2c(OCc3ccccc3)ncnc21)NCC1CCCO1 (stereo not drawn)	-	-	0	0	0	-	-	-	-
CSc1n[nH]c(/N=C/c2oc(O)c3ccccc23)n1	0	0	0	0	0	-	-	-	-
CCOC(=O)CC(=O)CSc1ccc2nnc(-c3ccccc3)n2n1	0	0	0	0	0	-	-	-	-
O=C(COC(=O)c1c(Cl)ccc(Cl)c1Cl)NCC1CCCO1 (stereo not drawn)	-	-	0	0	0	-	-	-	-
O=C(c1ccccc1C(=O)N1CCN(c2ccccc2)CC1)N1CCN(c2ccccc2)CC1	0	0	0	0	0	-	-	-	-
O=C(OCC(=O)c1ccc(Cl)cc1Cl)c1cnccn1	0	0	0	0	0	-	-	-	-
CCCSc1cc(N2CCCC2)nc(-c2ccccc2)n1	0	0	0	0	0	+	0	0	0
COCCN(C(=O)CCC(=O)Nc1cc(C)on1)C(C(=O)NC(C)(C)C)c1ccc(OC)cc1 (stereo not drawn)	0	0	0	0	0	0	0	0	0
COc1ccccc1C(O)(C(=O)NN(C)c1ccccc1)c1ccccc1OC	0	0	0	0	0	-	-	-	-
COc1cc(C(=O)OCC(=O)Nc2c(F)c(F)c(F)c(F)c2F)cc(OC)c1OC	0	0	0	0	0	-	-	-	-
Cc1c2cc[n+](CCN3CCCCC3)cc2c(C)c2c1[nH]c1ccc(O)cc12	-	-	-	-	-	0	0	0	0
CCC(=O)N1CCN(c2ccc(NC(=O)c3ccc4c(c3)OCCO4)cc2)CC1	0	0	0	0	0	-	-	-	-
COC(=O)CN1C(=S)N(c2ccc(Cl)cc2)C(=O)C1CC(=O)Nc1ccc(Cl)cc1 (stereo not drawn)	0	0	0	0	0.5	0	0	0	0
Cc1cc(C)c2c(c1)/C(=N\N=c1\sc3ccccc3n1C)C(=O)N2	0	0	0	0	0	-	-	-	-
CC[C@@]1(C(=O)OC)N[C@H](CN(C)C(=O)C2CCCCC2)[C@@H]2C(=O)N(Cc3ccccc3)C(=O)[C@@H]21	-	-	-	-	0	-	-	-	-
CN(C(=O)c1cccc(NC(=O)c2ccco2)c1)c1ccccc1	0	0	0	0	0	-	-	-	-
COc1ccc(C2N=C(Nc3ccc(C)cc3)Nc3nc(C)cc(=O)n32)cc1 (stereo not drawn)	0	0	0	0	0.4	0	0	0	0
COc1ccc2sc(-c3ccccc3OC)c(-c3ccc(OCCN(C)C)cc3)c2c1	-	-	-	-	196	0	0	+	0
CC1CCN(Cc2c(O)ccc3c2O/C(=C\c2ccco2)C3=O)CC1	0	0	0	0	0	-	-	-	-
COc1ccc(-c2cc(C(=O)Nc3ccccc3O)c3ccccc3n2)cc1OC	0	0	0	0	0	-	-	-	-
COc1cc(CNC(C)(C)CO)cc(Br)c1OCc1ccc(Cl)cc1	0	0	0	0	6.4	0	0	0	0
N#Cc1cc(C(=O)c2cc(F)ccc2O)cn(-c2nccs2)c1=O	0	0	0	0	6.7	210	0	0	0
CCN1CCN(Cc2c(O)ccc3c(=O)c(-c4ccccc4OC)coc23)CC1	0	0	0	0	0	-	-	-	-
